{"source": "ChEMBL document CHEMBL1140127", "about": "“Enantiomeric propanolamines as selective N-methyl-D-aspartate 2B receptor antagonists” (J Med Chem, 2008)", "key": {"Mus musculus [1]": {"system": "Mus musculus", "test": "Effect on motor coordination in mouse at 30 mg/kg, ip administered 20 mins prior to test after 5 days by rotarod test", "type": "ADME, organism-based", "set-up": "dose 30 mg/kg, route intraperitoneal", "conditions": "in vivo, 120 h", "method_in_brief": "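Accelerating rotorod: mice held 10 s at 5 rpm, then accelerated from 5 to 35 rpm over 5 min; latency to fall recorded by light sensor. Four trials per day for 5 days, 25 min between trials. On day 5, mice were randomized and given a 5 mL/kg ip injection in 25% DMSO/75% saline 20 min before the first trial. Operator blinded; ANOVA with Dunnett's post hoc test.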"}, "[2]": {"molecular_target": "Adrenergic receptor alpha-2 (Rattus norvegicus, UniProt P22086+P19328+P22909)", "test": "Binding affinity to alpha2 adrenergic receptor in rat brain", "type": "tissue-based"}, "[3]": {"molecular_target": "T1, Adrenergic receptor alpha-1 (Rattus norvegicus, UniProt P15823+P23944+P43140)", "T1 sequence (P15823 whole entry)": "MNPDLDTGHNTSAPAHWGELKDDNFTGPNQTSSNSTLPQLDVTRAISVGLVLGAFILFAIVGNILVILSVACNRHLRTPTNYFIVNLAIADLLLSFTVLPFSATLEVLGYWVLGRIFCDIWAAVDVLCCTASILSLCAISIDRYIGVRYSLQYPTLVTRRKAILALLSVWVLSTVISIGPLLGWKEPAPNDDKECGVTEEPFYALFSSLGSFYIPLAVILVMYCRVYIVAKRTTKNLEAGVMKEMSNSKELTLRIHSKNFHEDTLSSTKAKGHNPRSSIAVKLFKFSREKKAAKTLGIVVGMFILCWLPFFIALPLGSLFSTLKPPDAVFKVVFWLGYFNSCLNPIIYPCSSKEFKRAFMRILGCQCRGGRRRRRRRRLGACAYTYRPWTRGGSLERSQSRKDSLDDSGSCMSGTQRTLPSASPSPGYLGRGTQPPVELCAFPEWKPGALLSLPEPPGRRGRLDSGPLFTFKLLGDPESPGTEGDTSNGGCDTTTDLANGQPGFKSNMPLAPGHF", "T1 sequence (P23944 whole entry)": "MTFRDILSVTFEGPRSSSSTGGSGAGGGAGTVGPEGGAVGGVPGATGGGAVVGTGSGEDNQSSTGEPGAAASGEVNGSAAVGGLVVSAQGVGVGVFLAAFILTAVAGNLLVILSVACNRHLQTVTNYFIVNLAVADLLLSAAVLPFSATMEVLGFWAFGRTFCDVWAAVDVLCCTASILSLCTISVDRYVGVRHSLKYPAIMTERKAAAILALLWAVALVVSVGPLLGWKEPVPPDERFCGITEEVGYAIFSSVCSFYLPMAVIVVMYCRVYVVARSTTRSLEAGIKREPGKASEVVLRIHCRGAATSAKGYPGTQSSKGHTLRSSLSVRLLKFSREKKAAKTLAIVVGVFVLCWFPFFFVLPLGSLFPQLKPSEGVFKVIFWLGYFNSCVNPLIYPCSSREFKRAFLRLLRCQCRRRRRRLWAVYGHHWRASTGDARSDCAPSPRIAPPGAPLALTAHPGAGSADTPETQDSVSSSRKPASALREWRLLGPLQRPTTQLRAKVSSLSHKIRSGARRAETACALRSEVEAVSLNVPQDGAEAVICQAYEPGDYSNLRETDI", "T1 sequence (P43140 whole entry)": "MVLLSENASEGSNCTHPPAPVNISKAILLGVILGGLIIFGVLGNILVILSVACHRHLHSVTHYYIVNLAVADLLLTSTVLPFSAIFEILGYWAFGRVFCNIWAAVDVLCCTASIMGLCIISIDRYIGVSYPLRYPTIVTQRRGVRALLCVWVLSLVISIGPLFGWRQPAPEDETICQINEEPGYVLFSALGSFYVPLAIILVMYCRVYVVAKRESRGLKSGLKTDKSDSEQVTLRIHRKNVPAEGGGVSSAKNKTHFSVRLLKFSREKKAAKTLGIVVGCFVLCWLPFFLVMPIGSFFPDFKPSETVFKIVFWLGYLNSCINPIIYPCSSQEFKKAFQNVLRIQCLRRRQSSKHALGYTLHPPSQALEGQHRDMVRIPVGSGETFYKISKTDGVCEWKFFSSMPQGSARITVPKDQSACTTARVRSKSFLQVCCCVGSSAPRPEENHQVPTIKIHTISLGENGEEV", "test": "Displacement of [3H]prazosin from alpha1 adrenergic receptor in rat brain", "type": "tissue-based", "method_in_brief": "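Rat brain membranes; displacement of [3H]-prazosin at 4–6 concentrations, each point in duplicate. IC50 from displacement curves fitted by nonlinear least-squares regression.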"}, "[4]": {"test": "Ratio of drug level in rat brain to plasma by LC-MS/MS analysis", "type": "ADME", "method_in_brief": "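Rats (n = 3 per dose) received a 4 mg/kg single iv bolus via the tail vein or 30 mg/kg ip, in 2% dimethyl acetamide/98% 5% 2-hydroxypropyl cyclodextrin, after an overnight fast. Plasma was taken at 5–240 min. Brain was homogenized in 50 mM phosphate buffer. Samples were extracted with 5 volumes of cold acetonitrile and read by LC-MS/MS (MRM) against a standard curve.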"}, "[5]": {"molecular_target": "Sodium-dependent serotonin transporter (Homo sapiens, UniProt P31645)", "sequence (P31645 whole entry)": "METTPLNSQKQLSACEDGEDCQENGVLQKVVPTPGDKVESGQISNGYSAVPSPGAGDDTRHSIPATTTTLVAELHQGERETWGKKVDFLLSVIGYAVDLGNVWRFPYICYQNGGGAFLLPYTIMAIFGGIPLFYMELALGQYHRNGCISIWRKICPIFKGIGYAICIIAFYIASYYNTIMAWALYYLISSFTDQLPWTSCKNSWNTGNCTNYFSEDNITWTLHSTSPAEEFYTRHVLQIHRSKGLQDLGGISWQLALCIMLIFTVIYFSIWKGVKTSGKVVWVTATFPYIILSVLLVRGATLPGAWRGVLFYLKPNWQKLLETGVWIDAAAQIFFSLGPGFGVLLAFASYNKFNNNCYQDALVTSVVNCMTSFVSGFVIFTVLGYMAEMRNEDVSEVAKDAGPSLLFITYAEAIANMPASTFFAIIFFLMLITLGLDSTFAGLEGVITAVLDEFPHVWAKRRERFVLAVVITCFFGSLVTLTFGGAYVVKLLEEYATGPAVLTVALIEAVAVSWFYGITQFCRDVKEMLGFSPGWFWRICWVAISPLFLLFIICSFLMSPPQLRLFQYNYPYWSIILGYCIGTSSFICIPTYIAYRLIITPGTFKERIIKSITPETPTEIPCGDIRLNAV", "test": "Binding affinity to serotonin transporter"}, "[6]": {"molecular_target": "Glutamate receptor ionotropic, kainate 2 (Rattus norvegicus) (UniProt P42260)", "sequence (P42260 whole entry)": "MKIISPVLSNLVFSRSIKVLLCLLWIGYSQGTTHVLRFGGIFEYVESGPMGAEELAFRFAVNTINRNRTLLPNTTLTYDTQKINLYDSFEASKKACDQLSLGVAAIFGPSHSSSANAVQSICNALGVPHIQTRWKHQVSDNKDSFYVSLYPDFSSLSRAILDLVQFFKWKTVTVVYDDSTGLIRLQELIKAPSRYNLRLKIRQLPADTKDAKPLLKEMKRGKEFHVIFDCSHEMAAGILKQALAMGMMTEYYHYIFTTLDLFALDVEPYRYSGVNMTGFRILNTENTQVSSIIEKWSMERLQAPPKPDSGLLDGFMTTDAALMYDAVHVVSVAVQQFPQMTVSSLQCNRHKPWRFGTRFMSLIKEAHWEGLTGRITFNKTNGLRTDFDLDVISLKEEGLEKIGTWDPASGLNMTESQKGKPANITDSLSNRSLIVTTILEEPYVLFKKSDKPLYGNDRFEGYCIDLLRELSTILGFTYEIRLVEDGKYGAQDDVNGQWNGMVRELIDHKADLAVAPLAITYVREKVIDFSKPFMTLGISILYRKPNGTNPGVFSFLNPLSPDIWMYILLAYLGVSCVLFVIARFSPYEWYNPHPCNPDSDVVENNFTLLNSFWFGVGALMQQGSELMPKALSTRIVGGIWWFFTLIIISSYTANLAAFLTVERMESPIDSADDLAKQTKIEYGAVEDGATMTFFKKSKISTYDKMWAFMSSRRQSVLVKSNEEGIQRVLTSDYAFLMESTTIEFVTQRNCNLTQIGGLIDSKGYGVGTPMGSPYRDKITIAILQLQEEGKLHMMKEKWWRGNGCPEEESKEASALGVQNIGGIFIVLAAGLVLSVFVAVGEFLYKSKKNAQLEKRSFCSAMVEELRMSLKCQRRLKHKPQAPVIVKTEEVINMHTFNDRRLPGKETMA", "test": "Inhibition of rat recombinant GluR6/KA1 expressed in Xenopus oocytes assessed as inhibition of AMPA-induced evoked current at 3 uM by two electrode voltage clamp method", "type": "cell-based", "conditions": "Oocyte", "method_in_brief": "(§1)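 Xenopus oocytes injected with 5–10 ng rat receptor cRNA and kept in Barth's solution at 18 °C. Two-electrode voltage clamp at −40 mV and 23 °C, 2–7 days after injection, in 90 NaCl/1 KCl/10 HEPES/0.5 BaCl2 mM at pH 7.3 or 7.6. Agonists: 50 μM kainate for GluR3, GluR4 and GluR2/3; 3 nM domoate for GluR6; 100 μM AMPA for GluR6/KA1. Current expressed as % of control; paired t test.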"}, "[7]": {"molecular_target": "Glutamate NMDA receptor; GRIN1/GRIN2B (Homo sapiens) (UniProt Q05586+Q13224)", "test": "Inhibition of human NR1/NR2B receptor"}, "[8]": {"molecular_target": "Glutamate receptor ionotropic, kainate 2 (Rattus norvegicus) (UniProt P42260)", "test": "Inhibition of rat recombinant GluR6 expressed in Xenopus oocytes assessed as inhibition of domoate-induced evoked current at 3 uM by two electrode voltage clamp method", "type": "cell-based", "conditions": "Oocyte", "method_in_brief": "as §1"}, "Mus musculus [9]": {"system": "Mus musculus", "test": "Neuroprotective effect against middle cerebral artery occlusion-induced transient focal ischemia in C57BL/6 mouse at 30 mg/kg, ip administered 30 mins before occlusion", "type": "functional", "conditions": "route intraperitoneal", "method_in_brief": "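Male C57BL/6 mice, 3–5 months, under 2% isoflurane at 37 °C. Left MCA occluded with an intraluminal suture for 30 min, confirmed by laser Doppler flow below 20%. Injection ip (10 mL/kg) given 30 min before occlusion. After 24 h, brains cut into 2 mm sections and stained with 2% TTC; infarct volume thresholded and edema-corrected. Operator blinded; Mann–Whitney test.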"}, "[10]": {"molecular_target": "Glutamate NMDA receptor; Grin1/Grin2b (Rattus norvegicus, UniProt P35439+Q00960)", "sequence (Q00960 whole entry, other chains not shown)": "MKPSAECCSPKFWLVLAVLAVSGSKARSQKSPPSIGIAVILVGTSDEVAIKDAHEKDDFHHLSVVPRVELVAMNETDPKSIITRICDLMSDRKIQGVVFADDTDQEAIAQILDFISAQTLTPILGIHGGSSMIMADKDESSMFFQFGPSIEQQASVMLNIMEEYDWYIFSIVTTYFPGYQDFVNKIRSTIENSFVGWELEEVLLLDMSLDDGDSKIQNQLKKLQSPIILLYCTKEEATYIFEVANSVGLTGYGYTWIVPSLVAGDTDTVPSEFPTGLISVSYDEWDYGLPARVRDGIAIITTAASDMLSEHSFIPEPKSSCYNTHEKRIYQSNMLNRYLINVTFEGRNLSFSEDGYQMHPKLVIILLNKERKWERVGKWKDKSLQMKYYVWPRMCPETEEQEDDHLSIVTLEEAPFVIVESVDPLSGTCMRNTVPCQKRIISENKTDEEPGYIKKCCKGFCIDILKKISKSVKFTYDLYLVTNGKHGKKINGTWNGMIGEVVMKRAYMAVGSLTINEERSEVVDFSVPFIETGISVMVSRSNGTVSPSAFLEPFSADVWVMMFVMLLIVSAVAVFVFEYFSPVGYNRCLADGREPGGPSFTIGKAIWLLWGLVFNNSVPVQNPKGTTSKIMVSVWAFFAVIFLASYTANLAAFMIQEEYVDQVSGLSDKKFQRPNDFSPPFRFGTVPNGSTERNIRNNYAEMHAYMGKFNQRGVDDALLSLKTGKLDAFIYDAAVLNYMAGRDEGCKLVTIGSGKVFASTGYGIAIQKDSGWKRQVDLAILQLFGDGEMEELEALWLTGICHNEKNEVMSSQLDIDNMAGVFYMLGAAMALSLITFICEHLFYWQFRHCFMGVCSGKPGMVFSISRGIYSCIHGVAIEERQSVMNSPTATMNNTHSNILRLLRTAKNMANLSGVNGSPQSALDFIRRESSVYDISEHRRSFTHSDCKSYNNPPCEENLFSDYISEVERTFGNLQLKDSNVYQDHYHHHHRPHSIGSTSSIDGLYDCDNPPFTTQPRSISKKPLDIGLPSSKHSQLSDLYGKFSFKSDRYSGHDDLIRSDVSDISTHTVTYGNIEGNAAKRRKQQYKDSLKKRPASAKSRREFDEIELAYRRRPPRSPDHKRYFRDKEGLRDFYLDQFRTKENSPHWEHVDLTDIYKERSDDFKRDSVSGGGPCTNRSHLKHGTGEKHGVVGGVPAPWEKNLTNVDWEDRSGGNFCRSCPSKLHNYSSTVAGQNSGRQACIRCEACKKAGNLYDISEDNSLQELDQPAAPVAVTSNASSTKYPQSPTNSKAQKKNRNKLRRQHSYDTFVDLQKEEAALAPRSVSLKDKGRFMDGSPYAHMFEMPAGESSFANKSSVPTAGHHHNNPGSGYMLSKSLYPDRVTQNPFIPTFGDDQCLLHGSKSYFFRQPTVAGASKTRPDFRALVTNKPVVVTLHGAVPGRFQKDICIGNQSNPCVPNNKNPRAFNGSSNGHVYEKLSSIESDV", "test": "Inhibition of rat recombinant NR1/NR2B receptor expressed in Xenopus oocytes assessed as inhibition of glutamate and glycine-induced evoked current by two electrode voltage clamp method", "type": "cell-based, Oocyte"}, "Mus musculus [11]": {"system": "Mus musculus", "test": "Plasma concentration in C57BL/6 mouse at 30 mg/kg, ip", "type": "ADME, organism-based", "set-up": "dose 30 mg/kg, route intraperitoneal", "conditions": "in vivo"}}, "note": "Active and inactive are the calls of the source."}
{"compound": "CS(=O)(=O)Nc1ccc(OC[C@@H](O)CNCCc2ccc(Cl)c(Cl)c2)cc1", "values": [{"measurement": "Activity", "setting": "Mus musculus [1]", "value": "Non-toxic"}, {"measurement": "IC50", "setting": "[2]", "value": "> 3", "unit": "µM"}, {"measurement": "IC50", "setting": "[3]", "value": 2.4, "unit": "µM"}, {"measurement": "Ratio", "setting": "[4]", "value": "< 0.05"}, {"measurement": "IC50", "setting": "[5]", "value": "> 3", "unit": "µM"}, {"measurement": "Activity", "setting": "[6]", "value": "inactive"}, {"measurement": "Activity", "setting": "[7]", "value": 53, "unit": "nM"}, {"measurement": "Activity", "setting": "[8]", "value": "inactive"}, {"measurement": "Activity", "setting": "Mus musculus [9]", "value": ">30", "unit": "%"}, {"measurement": "IC50", "setting": "[10]", "value": 0.05, "unit": "µM"}, {"measurement": "concentration", "setting": "Mus musculus [11]", "value": 1000, "unit": "nM"}]}
